Reference: PMC4065498 (Chemical research in toxicology, 2010)

Assays:
recombinant human CES1 = target: T1, recombinant human CES1 (Homo sapiens, UniProt P23141); type: biochemical; details: 2AG substrate
T1 sequence (P23141 18-567): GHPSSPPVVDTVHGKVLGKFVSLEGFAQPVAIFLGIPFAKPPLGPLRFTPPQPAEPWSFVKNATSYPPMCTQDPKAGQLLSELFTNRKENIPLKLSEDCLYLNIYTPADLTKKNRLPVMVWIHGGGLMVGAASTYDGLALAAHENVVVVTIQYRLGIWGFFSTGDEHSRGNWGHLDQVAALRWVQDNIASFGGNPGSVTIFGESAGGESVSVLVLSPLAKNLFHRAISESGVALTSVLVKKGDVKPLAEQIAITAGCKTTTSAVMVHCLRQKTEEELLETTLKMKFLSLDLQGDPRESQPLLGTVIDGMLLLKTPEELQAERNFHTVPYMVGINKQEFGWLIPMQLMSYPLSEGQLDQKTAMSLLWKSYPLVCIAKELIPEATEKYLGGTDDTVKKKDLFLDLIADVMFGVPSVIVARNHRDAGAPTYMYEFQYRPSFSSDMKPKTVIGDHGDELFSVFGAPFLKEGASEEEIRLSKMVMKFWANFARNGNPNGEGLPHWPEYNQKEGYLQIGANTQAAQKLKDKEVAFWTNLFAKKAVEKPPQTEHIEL

THP1 macrophages [1] = experiment: PG-G and 2AG levels in LPS-primed THP1 macrophages stimulated with ionomycin; type: cell-based, human; details: oxon 1 μM, ionomycin 5 μM
[2] = tested on: 31-32kDa enzyme in THP1 lysates; experiment: Activity-based protein profiling with FP-biotin in THP1 lysate: 31-32kDa enzyme; type: biochemical, human
Outline: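 THP1 monocyte lysate (1 mg/ml protein in 50 mM Tris-HCl, pH 7.4) was labelled with 2 μM FP-biotin for 1 h at room temperature. Irreversible inhibitors were preincubated for 30 min (37°C) before the probe. For the reversible inhibitor, lysate received inhibitor, then 0.2 μM FP-biotin for 7.5 min, short of full labelling. Reactions were stopped in reducing SDS loading buffer (95°C, 5 min), run on SDS-PAGE and blotted with avidin-HRP.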

THP1 foam cells = experiment: Endogenous 2AG produced by cholesterol-loaded THP1 macrophages; type: cell-based, human; details: 24 h
recombinant human MAGL = target: T2, recombinant human MAGL (Homo sapiens, UniProt Q99685); type: biochemical; details: 2AG substrate
T2 sequence (Q99685 1-303): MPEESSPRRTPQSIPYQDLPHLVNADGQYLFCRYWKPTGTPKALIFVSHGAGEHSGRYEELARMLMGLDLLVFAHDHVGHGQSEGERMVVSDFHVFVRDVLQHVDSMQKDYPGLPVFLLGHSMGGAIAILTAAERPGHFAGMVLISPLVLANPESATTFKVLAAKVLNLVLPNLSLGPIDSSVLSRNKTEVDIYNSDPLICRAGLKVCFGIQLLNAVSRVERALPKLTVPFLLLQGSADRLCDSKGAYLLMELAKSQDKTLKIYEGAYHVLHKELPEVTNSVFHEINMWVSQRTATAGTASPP

[3] = tested on: lipid glyceryl ester hydrolase activities of THP1 monocyte lysates; details: for inhibition of PGE2-G hydrolysis activity in THP1 cell lysate / inhibition of hydrolysis of exogenous 2AG in THP1 lysate: oxon 1 μM; for inhibition of hydrolysis of exogenous 2AG in THP1 lysate: 2AG 10 μM; for inhibition of 2AG hydrolysis activity in THP1 lysate: oxon 10 μM; for knock down of 2AG hydrolysis activity in THP1 monocyte lysate: oxon 500 μM
THP1 macrophages [4] = experiment: In situ formation of PG-Gs by LPS-primed THP1 macrophages given exogenous 2AG; type: cell-based, human; details: 1 μM PO 30 min prior to 10 μM 2AG; LPS-pretreated THP1 macrophages
intact THP1 monocytes = type: cell-based, human; details: PO 1 μM, 30 min; substrate 25 μM, 60 min

Row | Compound | inhibition of recombinant CES1 (in words) (recombinant human CES1) | PGF2α-G, PGE2-G, and 2AG levels compared to vehicle-treated cells following ionomycin stimulation (THP1 macrophages [1]) | concentration needed to reduce activity of the 31-32kDa enzyme toward FP-biotin [2] [µM] | amount of 2AG in culture medium relative to control group (THP1 foam cells; oxon 1 μM) [fold] | amount of 2AG in culture medium relative to control group (THP1 foam cells; oxon 10 μM) [fold] | inhibition of recombinant MAGL (in words) (recombinant human MAGL) | inhibition of PGE2-G hydrolysis activity in THP1 cell lysate [3] | inhibition of hydrolysis of exogenous 2AG in THP1 lysate [3] [%] | inhibition of 2AG hydrolysis activity in THP1 lysate [3] | knock down of 2AG hydrolysis activity in THP1 monocyte lysate [3] [%] | increase in PGE2-G levels (THP1 macrophages [4]) [fold] | increase in PGF2α-G levels (THP1 macrophages [4]) [fold] | inhibition of hydrolysis of exogenous 2AG, PGE2-G, or PGF2α-G by intact THP1 monocytes (intact THP1 monocytes)
1 | chlorpyrifos oxon [CPO] | potently inhibit | significantly elevated | > 10 | 2.5 | 8.1 | potently inhibit | near complete inhibition | 49 | 72% | 94 | – | – | –
2 | CCOP(=O)(OCC)Oc1ccc([N+](=O)[O-])cc1 [PO, paraoxon] | – | did not significantly elevate | – | 3.1 | 3.5 | – | near complete inhibition | 35 | did not further enhance inhibition | 55 | 2 | 4 | ~ 50%
